The source made the active and inactive calls. The rule behind the calls is not given here.
What was measured:
[1] = molecular target: Lysine-specific histone demethylase 1A (Homo sapiens) (UniProt O60341); assay: Induction of LSD1 degradation in human HCT-116 cells assessed as reduction in LSD1 abundance by measuring remaining activity at 10 uM measured after 24 hrs by Western blot analysis (reference value: 100%); assay type: cell-based
Method in brief: (§1)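 HCT116 cells seeded in six-well plates for 24 h, then exposed 24 h to compound (0.01–10 μM) or DMSO in fresh medium. Lysis in Tris-HCl/NaCl/NP-40/Triton X-100 with protease inhibitor. Bradford-normalised 30 μg protein per lane. Quantitative Western blot used specific HDAC1, HDAC2, HDAC3, LSD1 or Sin3a antibodies with IRDye secondaries. Abundance compared with DMSO, n = 2 replicates.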

[2] = tested on: HCT-116; assay: Effect on histone H3 lysine K56 acetylation in human HCT-116 cells assessed as increase in H3K56ac level at 10 uM by Western blot analysis; assay type: functional, cell-based
Method in brief: (§2)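 HCT116 cells (DMEM, 10% FBS, glutamine/pen/strep, 37 °C, 5% CO2) seeded 24 h, then treated with DMSO or compound in fresh medium. Pellets after lysis were acid-extracted with 0.4 N H2SO4 at 4 °C overnight. Acid histone extract run on 4–12% bis-Tris gels, transferred to nitrocellulose and probed for H3K56ac. IRDye secondaries with infrared imaging.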

[3] = molecular target: von Hippel-Lindau disease tumor suppressor/Histone deacetylase 1 (Homo sapiens) (UniProt Q13547+P40337); assay: PROTAC activity at VHL/HDAC1 in human HCT-116 cells assessed as decrease in HDAC1 abundance by measuring remaining activity at 10 uM measured after 24 hrs by Western blot analysis (reference value: 100%); assay type: cell-based
Method in brief: (§3)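 HCT116 cells in DMEM with 10% FBS and glutamine/penicillin/streptomycin at 37 °C, 5% CO2. Seeded 4 × 10^5 cells/well, after 24 h treated 24 h with DMSO or compound in fresh medium. Lysed in Tris-HCl/NaCl/NP-40/Triton X-100 buffer with protease inhibitor, Bradford-quantified, 30 μg protein per lane. Quantitative Western blot with specific HDAC1/2/3 antibodies, IRDye secondaries, infrared imaging, versus DMSO. n = 2 replicates.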

[4] = molecular target: von Hippel-Lindau disease tumor suppressor/Histone deacetylase 3 (Homo sapiens) (UniProt O15379+P40337); assay: PROTAC activity at VHL/HDAC3 in human HCT-116 cells assessed as reduction in HDAC3 abundance by measuring remaining activity at 10 uM measured after 24 hrs by Western blot analysis (reference value: 100%); assay type: cell-based; method in brief: as §3
[5] = molecular target: von Hippel-Lindau disease tumor suppressor/Histone deacetylase 2 (Homo sapiens) (UniProt Q92769+P40337); assay: PROTAC activity at VHL/HDAC2 in human HCT-116 cells assessed as decrease in HDAC2 abundance by measuring remaining activity at 10 uM measured after 24 hrs by Western blot analysis (reference value: 100%); assay type: cell-based; method in brief: as §3
[6] = molecular target: T1, Paired amphipathic helix protein Sin3a (Homo sapiens) (UniProt Q96ST3); assay: Induction of SIN3A degradation in human HCT-116 cells assessed as reduction in SIN3A abundance by measuring remaining activity at 10 uM measured after 24 hrs by Western blot analysis (reference value: 100%); assay type: cell-based; method in brief: as §1
T1 sequence (whole entry): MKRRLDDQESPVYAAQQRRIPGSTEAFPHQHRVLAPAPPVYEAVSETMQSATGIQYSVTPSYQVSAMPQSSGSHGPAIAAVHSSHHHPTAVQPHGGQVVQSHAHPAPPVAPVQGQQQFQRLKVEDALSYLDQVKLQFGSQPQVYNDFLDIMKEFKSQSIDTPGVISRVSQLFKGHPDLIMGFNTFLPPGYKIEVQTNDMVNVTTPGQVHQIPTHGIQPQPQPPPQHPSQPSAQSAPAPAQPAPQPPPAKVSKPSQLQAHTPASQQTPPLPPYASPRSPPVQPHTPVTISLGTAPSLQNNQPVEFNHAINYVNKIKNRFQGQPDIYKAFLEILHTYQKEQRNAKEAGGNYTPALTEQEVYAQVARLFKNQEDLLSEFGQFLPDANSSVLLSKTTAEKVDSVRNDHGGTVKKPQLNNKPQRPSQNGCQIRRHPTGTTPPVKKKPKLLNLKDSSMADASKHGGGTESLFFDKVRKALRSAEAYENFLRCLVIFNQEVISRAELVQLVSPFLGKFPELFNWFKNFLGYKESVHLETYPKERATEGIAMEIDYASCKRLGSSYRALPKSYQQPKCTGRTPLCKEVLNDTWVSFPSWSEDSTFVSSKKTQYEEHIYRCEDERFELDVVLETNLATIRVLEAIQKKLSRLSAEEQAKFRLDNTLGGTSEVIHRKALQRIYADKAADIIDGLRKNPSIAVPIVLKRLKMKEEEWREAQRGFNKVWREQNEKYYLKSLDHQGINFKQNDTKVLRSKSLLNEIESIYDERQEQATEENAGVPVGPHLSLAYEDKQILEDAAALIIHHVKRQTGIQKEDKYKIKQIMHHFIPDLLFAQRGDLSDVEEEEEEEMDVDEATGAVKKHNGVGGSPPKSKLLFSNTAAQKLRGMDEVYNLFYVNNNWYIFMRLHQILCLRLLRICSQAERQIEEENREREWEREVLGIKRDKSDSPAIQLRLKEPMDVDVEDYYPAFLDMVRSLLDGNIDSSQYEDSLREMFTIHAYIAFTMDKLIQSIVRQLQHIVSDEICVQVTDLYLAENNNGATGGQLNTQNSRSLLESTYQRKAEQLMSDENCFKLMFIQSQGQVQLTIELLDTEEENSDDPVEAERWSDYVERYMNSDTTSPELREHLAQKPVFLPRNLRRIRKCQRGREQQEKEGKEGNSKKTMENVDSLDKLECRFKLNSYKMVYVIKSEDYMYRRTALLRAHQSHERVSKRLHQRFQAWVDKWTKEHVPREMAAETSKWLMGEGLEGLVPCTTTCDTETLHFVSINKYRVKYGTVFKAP

[7] = molecular target: T2, E3 ubiquitin-protein ligase Mdm2/Histone deacetylase 1 (Homo sapiens) (UniProt Q00987+Q13547); assay: PROTAC activity at MDM2/HDAC1 in human HCT-116 cells assessed as decrease in HDAC1 abundance by measuring remaining activity at 1 uM measured after 24 hrs by Western blot analysis (reference value: 100%); assay type: cell-based; method in brief: as §1
[8] = molecular target: T3, E3 ubiquitin-protein ligase Mdm2/Histone deacetylase 2 (Homo sapiens) (UniProt Q00987+Q92769); assay: PROTAC activity at MDM2/HDAC2 in human HCT-116 cells assessed as decrease in HDAC2 abundance by measuring remaining activity at 10 uM measured after 24 hrs by Western blot analysis (reference value: 100%); assay type: cell-based; method in brief: as §1
[9] = molecular target: T4, E3 ubiquitin-protein ligase Mdm2/Histone deacetylase 3 (Homo sapiens) (UniProt Q00987+O15379); assay: PROTAC activity at MDM2/HDAC3 in human HCT-116 cells assessed as reduction in HDAC3 abundance by measuring remaining activity at 10 uM measured after 24 hrs by Western blot analysis (reference value: 100%); assay type: cell-based; method in brief: as §3
[10] = molecular target: T4, E3 ubiquitin-protein ligase Mdm2/Histone deacetylase 3 (Homo sapiens); assay: PROTAC activity at MDM2/HDAC3 in human HCT-116 cells assessed as reduction in HDAC3 abundance by measuring remaining activity at 0.1 uM measured after 24 hrs by Western blot analysis (reference value: 100%); assay type: cell-based; method in brief: as §3
[11] = molecular target: T3, E3 ubiquitin-protein ligase Mdm2/Histone deacetylase 2 (Homo sapiens); assay: PROTAC activity at MDM2/HDAC2 in human HCT-116 cells assessed as decrease in HDAC2 abundance by measuring remaining activity at 0.1 uM measured after 24 hrs by Western blot analysis (reference value: 100%); assay type: cell-based; method in brief: as §1
[12] = molecular target: T3, E3 ubiquitin-protein ligase Mdm2/Histone deacetylase 2 (Homo sapiens); assay: PROTAC activity at MDM2/HDAC2 in human HCT-116 cells assessed as decrease in HDAC2 abundance by measuring remaining activity at 1 uM measured after 24 hrs by Western blot analysis (reference value: 100%); assay type: cell-based; method in brief: as §1
[13] = molecular target: T2, E3 ubiquitin-protein ligase Mdm2/Histone deacetylase 1 (Homo sapiens); assay: PROTAC activity at MDM2/HDAC1 in human HCT-116 cells assessed as decrease in HDAC1 abundance by measuring remaining activity at 10 uM measured after 24 hrs by Western blot analysis (reference value: 100%); assay type: cell-based; method in brief: as §1
[14] = molecular target: T2, E3 ubiquitin-protein ligase Mdm2/Histone deacetylase 1 (Homo sapiens); assay: PROTAC activity at MDM2/HDAC1 in human HCT-116 cells assessed as decrease in HDAC1 abundance by measuring remaining activity at 0.1 uM measured after 24 hrs by Western blot analysis (reference value: 100%); assay type: cell-based; method in brief: as §1
[15] = molecular target: T4, E3 ubiquitin-protein ligase Mdm2/Histone deacetylase 3 (Homo sapiens); assay: PROTAC activity at MDM2/HDAC3 in human HCT-116 cells assessed as reduction in HDAC3 abundance by measuring remaining activity at 1 uM measured after 24 hrs by Western blot analysis (reference value: 100%); assay type: cell-based; method in brief: as §3
[16] = tested on: HCT-116; assay: Effect on histone H3 lysine K56 acetylation in human HCT-116 cells assessed as increase in H3K56ac level at 0.1 to 10 uM by Western blot analysis; assay type: functional, cell-based; conditions: dose 0.1-10 µM; method in brief: as §2
[17] = molecular target: Histone deacetylase 3 (Homo sapiens) (UniProt O15379); assay: Induction of HDAC3 degradation in human HCT-116 cells assessed as reduction in HDAC3 abundance by measuring remaining activity at 10 uM measured after 24 hrs by Western blot analysis; assay type: cell-based; method in brief: as §1
[18] = Inhibition of LSD1-CoREST-HDAC (unknown origin) by AMC-fluorescence assay; design: species or system Homo sapiens
[19] = molecular target: Histone deacetylase 3 (Homo sapiens) (UniProt O15379); assay: Induction of HDAC3 degradation in human HCT-116 cells assessed as reduction in HDAC3 abundance by measuring remaining activity at 1 uM measured after 24 hrs by Western blot analysis; assay type: cell-based; method in brief: as §1

T4 sequence (O15379 whole entry, looked up): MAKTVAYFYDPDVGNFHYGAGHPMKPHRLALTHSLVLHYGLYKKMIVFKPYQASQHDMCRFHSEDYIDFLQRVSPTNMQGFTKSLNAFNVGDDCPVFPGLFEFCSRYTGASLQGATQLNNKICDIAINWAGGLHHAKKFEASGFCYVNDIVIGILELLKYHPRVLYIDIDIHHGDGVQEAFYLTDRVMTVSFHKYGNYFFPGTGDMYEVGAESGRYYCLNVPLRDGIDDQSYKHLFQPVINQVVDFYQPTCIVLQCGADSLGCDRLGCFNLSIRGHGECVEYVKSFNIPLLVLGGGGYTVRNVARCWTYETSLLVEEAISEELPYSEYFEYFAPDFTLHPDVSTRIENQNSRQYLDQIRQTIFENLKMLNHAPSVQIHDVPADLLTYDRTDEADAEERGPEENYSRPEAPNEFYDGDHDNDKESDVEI
T4 sequence (Q00987 whole entry, looked up): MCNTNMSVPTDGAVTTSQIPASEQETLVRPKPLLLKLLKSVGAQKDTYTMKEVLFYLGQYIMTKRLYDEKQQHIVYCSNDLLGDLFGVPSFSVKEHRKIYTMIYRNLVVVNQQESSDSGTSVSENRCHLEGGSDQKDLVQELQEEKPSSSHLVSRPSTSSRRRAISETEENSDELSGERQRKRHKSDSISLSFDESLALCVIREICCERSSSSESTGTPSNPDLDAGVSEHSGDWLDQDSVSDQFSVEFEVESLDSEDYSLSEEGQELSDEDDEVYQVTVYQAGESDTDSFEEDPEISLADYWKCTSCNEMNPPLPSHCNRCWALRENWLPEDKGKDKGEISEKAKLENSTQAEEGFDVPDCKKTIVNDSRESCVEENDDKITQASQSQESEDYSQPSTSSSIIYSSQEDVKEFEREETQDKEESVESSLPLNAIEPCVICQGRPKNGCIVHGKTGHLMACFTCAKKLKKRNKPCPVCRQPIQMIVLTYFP
Histone deacetylase 3 (Homo sapiens), sequence (O15379 whole entry): as the sequence (O15379 whole entry, looked up) above
T2 sequence (Q00987 whole entry, looked up): as the sequence (Q00987 whole entry, looked up) above
T2 sequence (Q13547 whole entry, looked up): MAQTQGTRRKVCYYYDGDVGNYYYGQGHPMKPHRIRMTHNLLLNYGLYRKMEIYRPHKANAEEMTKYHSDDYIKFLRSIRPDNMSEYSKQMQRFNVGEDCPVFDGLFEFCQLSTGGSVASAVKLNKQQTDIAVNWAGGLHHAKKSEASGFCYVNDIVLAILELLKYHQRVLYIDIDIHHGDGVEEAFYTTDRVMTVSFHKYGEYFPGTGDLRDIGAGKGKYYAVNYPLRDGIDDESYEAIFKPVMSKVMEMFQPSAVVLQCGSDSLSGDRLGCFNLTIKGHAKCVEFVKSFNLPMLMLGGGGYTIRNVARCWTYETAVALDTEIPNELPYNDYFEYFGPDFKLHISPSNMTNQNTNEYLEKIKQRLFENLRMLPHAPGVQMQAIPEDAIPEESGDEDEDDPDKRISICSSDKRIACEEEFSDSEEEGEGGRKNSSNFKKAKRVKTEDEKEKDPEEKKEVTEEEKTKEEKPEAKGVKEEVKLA
T3 sequence (Q00987 whole entry, looked up): as the sequence (Q00987 whole entry, looked up) above
T3 sequence (Q92769 whole entry, looked up): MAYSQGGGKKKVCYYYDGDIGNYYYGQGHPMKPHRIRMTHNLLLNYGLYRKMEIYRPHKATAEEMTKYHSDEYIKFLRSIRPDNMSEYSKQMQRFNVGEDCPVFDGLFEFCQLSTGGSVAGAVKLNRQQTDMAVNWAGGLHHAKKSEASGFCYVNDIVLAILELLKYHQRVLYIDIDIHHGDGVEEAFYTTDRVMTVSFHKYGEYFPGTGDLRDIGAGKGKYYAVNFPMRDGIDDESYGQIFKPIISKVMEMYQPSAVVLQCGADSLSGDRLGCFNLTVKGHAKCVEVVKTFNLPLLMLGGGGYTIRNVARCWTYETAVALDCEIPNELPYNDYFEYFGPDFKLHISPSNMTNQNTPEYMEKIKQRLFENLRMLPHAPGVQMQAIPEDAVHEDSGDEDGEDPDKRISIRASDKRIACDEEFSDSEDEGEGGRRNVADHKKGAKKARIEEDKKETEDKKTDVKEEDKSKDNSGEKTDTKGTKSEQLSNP
von Hippel-Lindau disease tumor suppressor/Histone deacetylase 1 (Homo sapiens), sequence (P40337 whole entry, looked up): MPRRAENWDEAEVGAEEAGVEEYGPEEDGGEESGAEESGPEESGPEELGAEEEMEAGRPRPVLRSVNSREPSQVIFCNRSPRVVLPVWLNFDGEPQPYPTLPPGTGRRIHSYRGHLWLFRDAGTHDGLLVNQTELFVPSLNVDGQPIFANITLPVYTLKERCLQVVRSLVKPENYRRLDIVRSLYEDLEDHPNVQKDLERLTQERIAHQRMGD
von Hippel-Lindau disease tumor suppressor/Histone deacetylase 1 (Homo sapiens), sequence (Q13547 whole entry, looked up): as the sequence (Q13547 whole entry, looked up) above
von Hippel-Lindau disease tumor suppressor/Histone deacetylase 2 (Homo sapiens), sequence (P40337 whole entry, looked up): as the sequence (P40337 whole entry, looked up) above
von Hippel-Lindau disease tumor suppressor/Histone deacetylase 2 (Homo sapiens), sequence (Q92769 whole entry, looked up): as the sequence (Q92769 whole entry, looked up) above
von Hippel-Lindau disease tumor suppressor/Histone deacetylase 3 (Homo sapiens), sequence (O15379 whole entry, looked up): as the sequence (O15379 whole entry, looked up) above
von Hippel-Lindau disease tumor suppressor/Histone deacetylase 3 (Homo sapiens), sequence (P40337 whole entry, looked up): as the sequence (P40337 whole entry, looked up) above

Structure (SMILES)	Activity [1] [%]	Activity [3] [%]	Activity [4] [%]	Activity [5] [%]	Activity [6] [%]	Activity [7] [%]	Activity [8] [%]	Activity [9] [%]	Activity [10] [%]	Activity [11] [%]	Activity [12] [%]	Activity [13] [%]	Activity [14] [%]	Activity [15] [%]	Activity [17] [%]	IC50 [18] [nM]	Activity [19] [%]	Activity [2]	Activity [16]
COc1cc(C(=O)NCCOCCOCCOCCC(=O)Nc2ccc(C(=O)Nc3ccccc3N)cc2)ccc1NC(=O)[C@@H]1N[C@@H](CC(C)(C)C)[C@](C#N)(c2ccc(Cl)cc2F)[C@H]1c1cccc(Cl)c1F						85	84	122	112	102	94	65	91	128					inactive
CC(=O)Nc1ccc(C(=O)Nc2ccccc2N)cc1 [TACEDINALINE]	109				81										138	~500	122	Active	
COc1cc(C(=O)O)ccc1NC(=O)[C@@H]1N[C@@H](CC(C)(C)C)[C@](C#N)(c2ccc(Cl)cc2F)[C@H]1c1cccc(Cl)c1F															101		110		

Now from value to compound, other results behind:

Activity [1] [%]	Activity [3] [%]	Activity [4] [%]	Activity [5] [%]	Activity [6] [%]	Activity [7] [%]	Activity [8] [%]	Activity [9] [%]	Activity [10] [%]	Activity [11] [%]	Activity [12] [%]	Activity [13] [%]	Activity [14] [%]	Activity [15] [%]	Activity [17] [%]	IC50 [18] [nM]	Activity [19] [%]	Structure (SMILES)	Activity [2]	Activity [16]
97	37	88	58	85													Cc1ncsc1-c1ccc(CNC(=O)[C@@H]2C[C@@H](O)CN2C(=O)[C@@H](NC(=O)CCCCCCCCCCC(=O)Nc2ccc(C(=O)Nc3ccccc3N)cc2)C(C)(C)C)cc1	Active	
					103	103	118	101	100	101	109	98	102				COc1cc(C(=O)NCCCCCCCCCCCC(=O)Nc2ccc(C(=O)Nc3ccccc3N)cc2)ccc1NC(=O)[C@@H]1N[C@@H](CC(C)(C)C)[C@](C#N)(c2ccc(Cl)cc2F)[C@H]1c1cccc(Cl)c1F		
					88	100	109	114	100	101	101	93	114				COc1cc(C(=O)NCCCCCCCC(=O)Nc2ccc(C(=O)Nc3ccccc3N)cc2)ccc1NC(=O)[C@@H]1N[C@@H](CC(C)(C)C)[C@](C#N)(c2ccc(Cl)cc2F)[C@H]1c1cccc(Cl)c1F		

Reference: ChEMBL document CHEMBL5357024, “MDM2 Antagonist Idasanutlin Reduces HDAC1/2 Abundance and Corepressor Partners but Not HDAC3” (ACS Med Chem Lett, 2024)
